One compound from ChEMBL document CHEMBL5357024, “MDM2 Antagonist Idasanutlin Reduces HDAC1/2 Abundance and Corepressor Partners but Not HDAC3” (ACS Med Chem Lett, 2024) can be followed below.

Activity calls are given as the source filed them. No cut-off for these calls is given here.

What all share (format): cell-based
Experiment [1] has as its target T1, E3 ubiquitin-protein ligase Mdm2/Histone deacetylase 1 (Homo sapiens) (UniProt Q00987+Q13547). The experiment in a line: PROTAC activity at MDM2/HDAC1 in human HCT-116 cells assessed as decrease in HDAC1 abundance by measuring remaining activity at 0.1 uM measured after 24 hrs by Western blot analysis (reference value: 100%). In short, it runs like this: (§1)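 HCT116 cells seeded in six-well plates for 24 h, then exposed 24 h to compound (0.01–10 μM) or DMSO in fresh medium. Lysis in Tris-HCl/NaCl/NP-40/Triton X-100 with protease inhibitor. Bradford-normalised 30 μg protein per lane. Quantitative Western blot used specific HDAC1, HDAC2, HDAC3, LSD1 or Sin3a antibodies with IRDye secondaries. Abundance compared with DMSO, n = 2 replicates.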
(Immunoblotting shows a protein as a band on a membrane.)

Experiment [2] deals with T2, E3 ubiquitin-protein ligase Mdm2/Histone deacetylase 3 (Homo sapiens) (UniProt Q00987+O15379). The experiment in a line: PROTAC activity at MDM2/HDAC3 in human HCT-116 cells assessed as reduction in HDAC3 abundance by measuring remaining activity at 0.1 uM measured after 24 hrs by Western blot analysis (reference value: 100%). The essentials:
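HCT116 cells in DMEM with 10% FBS and glutamine/penicillin/streptomycin at 37 °C, 5% CO2. Seeded 4 × 10^5 cells/well, after 24 h treated 24 h with DMSO or compound in fresh medium. Lysed in Tris-HCl/NaCl/NP-40/Triton X-100 buffer with protease inhibitor, Bradford-quantified, 30 μg protein per lane. Quantitative Western blot with specific HDAC1/2/3 antibodies, IRDye secondaries, infrared imaging, versus DMSO. n = 2 replicates.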

For experiment [3], the target named is T2, E3 ubiquitin-protein ligase Mdm2/Histone deacetylase 3 (Homo sapiens). Nature of the experiment: PROTAC activity at MDM2/HDAC3 in human HCT-116 cells assessed as induction of HDAC3 degradation at 0.01 to 10 uM by Western blot analysis. As to conditions: dose 0.01-10 µM.
The target in experiment [4] is T1, E3 ubiquitin-protein ligase Mdm2/Histone deacetylase 1 (Homo sapiens). Nature of the experiment: PROTAC activity at MDM2/HDAC1 in human HCT-116 cells assessed as decrease in HDAC1 abundance by measuring remaining activity at 0.01 uM measured after 24 hrs by Western blot analysis (reference value: 100%). The essentials:
as §1

Experiment [5] has the same target. The experiment in a line: PROTAC activity at MDM2/HDAC1 in human HCT-116 cells assessed as decrease in HDAC1 abundance by measuring remaining activity at 0.25 uM measured after 24 hrs by Western blot analysis (reference value: 100%). The essentials:
as §1

Experiment [6] has the same target. The experiment in a line: PROTAC activity at MDM2/HDAC1 in human HCT-116 cells assessed as decrease in HDAC1 abundance by measuring remaining activity at 0.5 uM measured after 24 hrs by Western blot analysis (reference value: 100%). The essentials: as §1
For experiment [7], the target named is T3, E3 ubiquitin-protein ligase Mdm2/Histone deacetylase 2 (Homo sapiens) (UniProt Q00987+Q92769). Nature of the experiment: PROTAC activity at MDM2/HDAC2 in human HCT-116 cells assessed as decrease in HDAC2 abundance by measuring remaining activity at 0.025 uM measured after 24 hrs by Western blot analysis (reference value: 100%). In short, it runs like this: as §1
T3 sequence (Q00987 whole entry, looked up): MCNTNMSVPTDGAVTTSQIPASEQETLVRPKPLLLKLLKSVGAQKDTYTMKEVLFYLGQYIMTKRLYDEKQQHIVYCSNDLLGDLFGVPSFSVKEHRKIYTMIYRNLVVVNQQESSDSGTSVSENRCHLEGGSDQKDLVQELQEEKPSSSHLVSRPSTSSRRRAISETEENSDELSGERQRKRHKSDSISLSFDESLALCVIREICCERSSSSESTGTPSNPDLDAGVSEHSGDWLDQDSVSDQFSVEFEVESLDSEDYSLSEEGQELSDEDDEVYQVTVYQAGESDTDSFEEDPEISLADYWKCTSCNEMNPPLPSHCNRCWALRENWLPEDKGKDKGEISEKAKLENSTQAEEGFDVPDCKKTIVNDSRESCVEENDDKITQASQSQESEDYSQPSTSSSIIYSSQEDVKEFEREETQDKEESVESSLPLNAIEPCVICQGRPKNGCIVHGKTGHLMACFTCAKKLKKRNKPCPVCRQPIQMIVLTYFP
T3 sequence (Q92769 whole entry, looked up): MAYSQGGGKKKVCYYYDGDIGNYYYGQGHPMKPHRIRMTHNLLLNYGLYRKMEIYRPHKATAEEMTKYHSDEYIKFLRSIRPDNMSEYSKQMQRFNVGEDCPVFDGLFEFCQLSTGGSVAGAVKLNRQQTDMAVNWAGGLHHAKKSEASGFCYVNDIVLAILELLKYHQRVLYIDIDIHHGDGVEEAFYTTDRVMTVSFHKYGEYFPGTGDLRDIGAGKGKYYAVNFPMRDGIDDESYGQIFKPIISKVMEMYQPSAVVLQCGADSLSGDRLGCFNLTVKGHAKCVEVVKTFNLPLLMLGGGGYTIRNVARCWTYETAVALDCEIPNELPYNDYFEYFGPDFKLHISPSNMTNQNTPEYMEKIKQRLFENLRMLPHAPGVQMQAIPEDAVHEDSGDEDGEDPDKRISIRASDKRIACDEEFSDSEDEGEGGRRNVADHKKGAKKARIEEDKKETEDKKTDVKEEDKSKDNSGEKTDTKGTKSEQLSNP

The target in experiment [8] is T3, E3 ubiquitin-protein ligase Mdm2/Histone deacetylase 2 (Homo sapiens). The experiment in a line: PROTAC activity at MDM2/HDAC2 in human HCT-116 cells assessed as decrease in HDAC2 abundance by measuring remaining activity at 0.05 uM measured after 24 hrs by Western blot analysis (reference value: 100%). In short, it runs like this: as §1
Experiment [9] has the same target. The experiment in a line: PROTAC activity at MDM2/HDAC2 in human HCT-116 cells assessed as decrease in HDAC2 abundance by measuring remaining activity at 0.25 uM measured after 24 hrs by Western blot analysis (reference value: 100%). The essentials:
as §1

For experiment [10] the target is unchanged. Nature of the experiment: PROTAC activity at MDM2/HDAC2 in human HCT-116 cells assessed as decrease in HDAC2 abundance by measuring remaining activity at 2.5 uM measured after 24 hrs by Western blot analysis (reference value: 100%). The essentials: as §1
Experiment [11] deals with T4, Paired amphipathic helix protein Sin3a (Homo sapiens) (UniProt Q96ST3).
T4 sequence (whole entry): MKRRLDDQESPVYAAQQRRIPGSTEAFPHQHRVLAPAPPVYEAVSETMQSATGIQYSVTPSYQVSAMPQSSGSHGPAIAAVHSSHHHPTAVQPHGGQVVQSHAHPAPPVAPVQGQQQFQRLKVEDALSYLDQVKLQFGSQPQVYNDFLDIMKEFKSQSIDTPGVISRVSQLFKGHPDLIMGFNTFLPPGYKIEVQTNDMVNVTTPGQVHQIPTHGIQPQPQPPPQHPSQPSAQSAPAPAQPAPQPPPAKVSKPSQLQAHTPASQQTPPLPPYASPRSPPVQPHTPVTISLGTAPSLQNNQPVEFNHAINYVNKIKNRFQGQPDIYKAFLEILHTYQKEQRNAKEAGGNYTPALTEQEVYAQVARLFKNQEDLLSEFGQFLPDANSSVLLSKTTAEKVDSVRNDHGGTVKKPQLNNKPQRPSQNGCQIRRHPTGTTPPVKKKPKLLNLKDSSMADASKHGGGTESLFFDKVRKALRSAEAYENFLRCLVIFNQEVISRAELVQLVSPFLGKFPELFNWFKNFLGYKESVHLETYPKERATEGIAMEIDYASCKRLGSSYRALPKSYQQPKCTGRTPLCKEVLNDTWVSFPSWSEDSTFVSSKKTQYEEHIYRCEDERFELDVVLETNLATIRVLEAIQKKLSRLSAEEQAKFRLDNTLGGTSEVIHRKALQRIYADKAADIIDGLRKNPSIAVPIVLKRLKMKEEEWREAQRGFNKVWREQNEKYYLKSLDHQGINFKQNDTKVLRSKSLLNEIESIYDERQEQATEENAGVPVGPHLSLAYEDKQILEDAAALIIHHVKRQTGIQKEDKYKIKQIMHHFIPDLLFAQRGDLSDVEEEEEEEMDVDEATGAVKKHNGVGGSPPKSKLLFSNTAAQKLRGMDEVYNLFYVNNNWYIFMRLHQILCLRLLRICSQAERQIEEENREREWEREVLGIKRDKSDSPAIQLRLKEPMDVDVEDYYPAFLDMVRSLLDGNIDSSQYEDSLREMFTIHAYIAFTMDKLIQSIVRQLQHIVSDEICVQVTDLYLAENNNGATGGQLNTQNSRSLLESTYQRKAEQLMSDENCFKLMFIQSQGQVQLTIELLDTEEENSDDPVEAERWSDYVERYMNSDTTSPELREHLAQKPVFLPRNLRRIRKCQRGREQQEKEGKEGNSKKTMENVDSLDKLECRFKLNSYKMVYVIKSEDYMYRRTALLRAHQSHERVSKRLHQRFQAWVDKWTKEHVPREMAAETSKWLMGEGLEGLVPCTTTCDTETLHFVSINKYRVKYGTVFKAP
The experiment in a line: Induction of SIN3A degradation in human HCT-116 cells assessed as reduction in SIN3A abundance by measuring remaining activity at 2.5 uM measured after 24 hrs by Western blot analysis (reference value: 100%). In short, it runs like this:
as §1

The target of experiment [12] is Lysine-specific histone demethylase 1A (Homo sapiens) (UniProt O60341). Nature of the experiment: Induction of LSD1 degradation in human HCT-116 cells assessed as reduction in LSD1 abundance by measuring remaining activity at 10 uM measured after 24 hrs by Western blot analysis (reference value: 100%). The essentials: as §1

T1 sequence (Q00987 whole entry, looked up): as the sequence (Q00987 whole entry, looked up) above
T1 sequence (Q13547 whole entry, looked up): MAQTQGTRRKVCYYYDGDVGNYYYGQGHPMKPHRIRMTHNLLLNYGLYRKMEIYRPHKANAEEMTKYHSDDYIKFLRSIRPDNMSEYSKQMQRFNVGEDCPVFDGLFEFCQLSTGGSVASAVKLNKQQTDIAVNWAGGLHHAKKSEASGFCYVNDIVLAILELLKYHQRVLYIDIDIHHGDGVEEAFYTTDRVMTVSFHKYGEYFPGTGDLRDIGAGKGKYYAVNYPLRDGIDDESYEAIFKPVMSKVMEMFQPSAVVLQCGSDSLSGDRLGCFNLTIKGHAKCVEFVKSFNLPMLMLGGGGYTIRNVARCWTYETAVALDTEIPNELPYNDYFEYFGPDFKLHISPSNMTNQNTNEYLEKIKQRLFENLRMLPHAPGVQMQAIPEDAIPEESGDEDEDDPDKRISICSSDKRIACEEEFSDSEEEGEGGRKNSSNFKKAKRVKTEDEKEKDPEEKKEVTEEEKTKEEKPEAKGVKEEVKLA
T2 sequence (O15379 whole entry, looked up): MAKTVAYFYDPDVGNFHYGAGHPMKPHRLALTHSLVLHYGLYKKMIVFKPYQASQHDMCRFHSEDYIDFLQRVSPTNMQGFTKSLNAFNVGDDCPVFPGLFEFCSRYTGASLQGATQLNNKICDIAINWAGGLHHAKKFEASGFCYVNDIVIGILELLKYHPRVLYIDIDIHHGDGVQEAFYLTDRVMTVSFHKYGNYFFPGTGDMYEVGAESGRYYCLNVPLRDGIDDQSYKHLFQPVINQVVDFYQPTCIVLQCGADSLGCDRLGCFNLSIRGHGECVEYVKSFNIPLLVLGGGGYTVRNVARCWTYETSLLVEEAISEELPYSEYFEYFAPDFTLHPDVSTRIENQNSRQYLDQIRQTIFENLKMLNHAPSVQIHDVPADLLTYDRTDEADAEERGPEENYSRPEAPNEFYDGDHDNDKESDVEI
T2 sequence (Q00987 whole entry, looked up): as the sequence (Q00987 whole entry, looked up) above

For the compound `COc1cc(C(=O)NCCOCCOCCOCCOCCC(=O)Nc2ccc(C(=O)Nc3ccccc3N)cc2)ccc1NC(=O)[C@@H]1N[C@@H](CC(C)(C)C)[C@](C#N)(c2ccc(Cl)cc2F)[C@H]1c1cccc(Cl)c1F`, the Activity was 84% in [1]; 103% in experiment [2]; 108% in experiment [4]; 70% in experiment [5]; 67% in [6]; 96% in experiment [7]. Further, the Activity stood at 90% in experiment [8]; 90% in [9]; 72% in [10]; 57% in experiment [11]; 65% in experiment [12]. Also, the outcome in experiment [3] was inactive.
